Calls of active or inactive are those of the source. No cut-off for these calls is given here.
Key:
HL-60 [1] = assay: Photocytotoxicity against human HL60 cells assessed as growth inhibition at 2.5 J/cm'2 irradiation for 30 mins followed by drug treated for 72 hrs by MTT assay; assay type: functional; settings: HL-60, light or radiation study
Outline: (§1)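 Cells seeded at 5 × 10³ per well and pre-incubated 24 h. Drug dilutions in HBSS (pH 7.2, from DMSO stock) added for 30 min at 37 °C, then UV-A irradiation at the stated dose. Drug solution then replaced with culture medium and plates incubated 72 h. Viability by MTT; GI50 from concentration series.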

LoVo [2] = assay: Cytotoxicity against human LoVo cells assessed as growth inhibition after 72 hrs by MTT assay; assay type: functional
Outline: (§2)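 Cells (5 × 10³ per well) pre-incubated 24 h at 37 °C, 5% CO₂, then exposed in the dark to serial concentrations diluted from DMSO stock into complete medium for 72 h at 37 °C. Viability read by MTT; GI50 derived. LoVo in Ham's F-12, MCF-7 and A-549 in DMEM, all with 10% FBS and penicillin/streptomycin.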

A549 [3] = assay: Photocytotoxicity against human A549 cells assessed as growth inhibition at 2.5 J/cm'2 irradiation for 30 mins followed by drug treated for 72 hrs by MTT assay; assay type: functional; settings: A549, light or radiation study; outline: as §1
HL-60 [4] = assay: Cytotoxicity against human HL60 cells assessed as growth inhibition after 72 hrs by MTT assay; assay type: functional; settings: HL-60, 72 h
MCF7 [5] = assay: Photocytotoxicity against human MCF7 cells assessed as growth inhibition at 3.75 J/cm'2 irradiation for 30 mins followed by drug treated for 72 hrs by MTT assay; assay type: functional; settings: MCF7, light or radiation study; outline: as §1
MCF7 [6] = assay: Cytotoxicity against human MCF7 cells assessed as growth inhibition after 72 hrs by MTT assay; assay type: functional; settings: MCF7, 72 h; outline: as §2
Jurkat [7] = assay: Cytotoxicity against human Jurkat cells assessed as growth inhibition after 72 hrs by MTT assay; assay type: functional
Jurkat [8] = assay: Photocytotoxicity against human Jurkat cells assessed as growth inhibition at 1.25 J/cm'2 irradiation for 30 mins followed by drug treated for 72 hrs by MTT assay; assay type: functional; settings: light or radiation study; outline: as §1
LoVo [9] = assay: Photocytotoxicity against human LoVo cells assessed as growth inhibition at 3.75 J/cm'2 irradiation for 30 mins followed by drug treated for 72 hrs by MTT assay; assay type: functional; settings: light or radiation study; outline: as §1
A549 [10] = assay: Photocytotoxicity against human A549 cells assessed as growth inhibition at 3.75 J/cm'2 irradiation for 30 mins followed by drug treated for 72 hrs by MTT assay; assay type: functional; settings: A549, light or radiation study; outline: as §1
HL-60 [11] = assay: Photocytotoxicity against human HL60 cells assessed as growth inhibition at 1.25 J/cm'2 irradiation for 30 mins followed by drug treated for 72 hrs by MTT assay; assay type: functional; settings: HL-60, light or radiation study; outline: as §1
LoVo [12] = assay: Photocytotoxicity against human LoVo cells assessed as growth inhibition at 2.5 J/cm'2 irradiation for 30 mins followed by drug treated for 72 hrs by MTT assay; assay type: functional; settings: light or radiation study; outline: as §1
A549 [13] = assay: Cytotoxicity against human A549 cells assessed as growth inhibition after 72 hrs by MTT assay; assay type: functional; settings: A549, 72 h; outline: as §2
Jurkat [14] = assay: Photocytotoxicity against human Jurkat cells assessed as growth inhibition at 2.5 J/cm'2 irradiation for 30 mins followed by drug treated for 72 hrs by MTT assay; assay type: functional; settings: light or radiation study; outline: as §1
MCF7 [15] = assay: Photocytotoxicity against human MCF7 cells assessed as growth inhibition at 2.5 J/cm'2 irradiation for 30 mins followed by drug treated for 72 hrs by MTT assay; assay type: functional; settings: MCF7, light or radiation study; outline: as §1
Jurkat [16] = assay: Induction of apoptosis in human Jurkat cells assessed as lysosome death at 1 to 2 uM using acridine orange staining measured 24 hrs post 2.5 J/cm'2 irradiation by flow cytometry; assay type: functional, cell-based
Jurkat [17] = assay: Induction of apoptosis in human Jurkat cells assessed as ROS production at 1 to 2 uM using HE and DCFDA staining measured 24 hrs post 2.5 J/cm'2 irradiation by FACS assay; assay type: functional, cell-based
Jurkat [18] = assay: Photocytotoxicity against human Jurkat cells assessed as cell survival at 0.5 uM measured 72 hrs post 2.5 J/cm'2 irradiation by MTT assay in presence of lipophilic scavengers; assay type: functional, cell-based
Outline: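 Jurkat cells irradiated at 2.5 J/cm² with compound in HBSS together with a scavenger: vitamin E 60 µM, NaN₃ 10 mM, DABCO 1 mM, GSH 1 mM, DMTU 1 mM or mannitol 10 mM. Medium replaced after irradiation; viability by MTT 72 h later.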

Escherichia coli = assay: Induction of DNA damage in Escherichia coli pBR322 DNA measured at 7.5 J/cm'2 UV-A irradiation by neutral agarose electrophoresis
Outline: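 pBR322 plasmid (100 ng) in 10 mM phosphate buffer pH 7.2 irradiated at 7.5 J/cm² UV-A with compound at a compound/DNA ratio of 3/1. Aliquots incubated at 37 °C with Fpg or Endo III. Run on 1% agarose in TAE at 70 V for 4 h; supercoiled, open circular and linear bands quantified.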

Jurkat [19] = assay: Induction of apoptosis in human Jurkat cells assessed as reduction in alive cells using Annexin-V and propidium iodide staining at 1 to 2 uM measured 24 hrs post 2.5 J/cm'2 irradiation by flow cytometry analysis; assay type: functional, cell-based
Outline: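 Jurkat cells irradiated (2.5 J/cm²) with compound at 1 or 2 µM. After 24 h, co-stained with Annexin V-FITC and PI and analysed by flow cytometry (excitation 488 nm; emission 525 and 585 nm). Mean of three independent experiments.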

Jurkat [20] = assay: Induction of apoptosis in human Jurkat cells assessed as increase in cleaved caspase 3 level at 1 uM measured 24 hrs post 2.5 J/cm'2 irradiation by Western blot analysis; assay type: functional, cell-based
Outline: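 Jurkat cells irradiated (2.5 J/cm²) with compound at 1 µM. At 24 h, cells washed in cold PBS and lysed on ice for 20 min. 20 µg protein run on 8–16% gradient gels and transferred to nitrocellulose. Probed with rabbit anti-caspase-3 and β-actin (1:1000, 2 h), then peroxidase anti-rabbit IgG; ECL detection.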

A549 [21] = assay: Photocytotoxicity against human A549 cells assessed as inhibition of colony formation at 2.5 J/cm'2 irradiation after 1 to 2 weeks using crystal violet staining by optical microscopy; assay type: functional, cell-based
Outline: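 A-549 cells (10 × 10³) plated in dishes. After 24 h, irradiated at 2.5 J/cm² with compound at varying concentrations. Medium replaced, then cultured 1–2 weeks with medium changes every 2–3 days. Stained with crystal violet; colonies of ≥50 cells counted visually. Expressed as % of untreated cells; mean ± SEM of three experiments.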

Jurkat [22] = assay: Induction of lipid peroxidation in human Jurkat cells at 2 uM measured 24 hrs post 2.5 J/cm'2 irradiation by TBA assay; assay type: functional, cell-based
Outline: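 TBA test for TBARS performed on supernatant medium and on cell lysates 24 h post-irradiation. Mean ± SEM of three experiments.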

Jurkat [23] = assay: Induction of apoptosis in human Jurkat cells assessed as reduction in mitochondrial potential at 1 to 2 uM using JC-1 staining measured 24 hrs post 2.5 J/cm'2 irradiation by FACS assay; assay type: functional, cell-based
Outline: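 At 24 h after 2.5 J/cm² irradiation with compound at 1 or 2 µM, Jurkat cells were pelleted and resuspended in HBSS with 1 µM JC-1. After 10 min at 37 °C, fluorescence read at 530 and 590 nm by flow cytometry. Mean ± SEM, n=3.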

| SMILES | GI50 (HL-60 [1]) | GI50 (LoVo [2]) | GI50 (A549 [3]) | GI50 (HL-60 [4]) | GI50 (MCF7 [5]) | GI50 (MCF7 [6]) | GI50 (Jurkat [7]) | GI50 (Jurkat [8]) | GI50 (LoVo [9]) | GI50 (A549 [10]) | GI50 (HL-60 [11]) | GI50 (LoVo [12]) | GI50 (A549 [13]) | GI50 (Jurkat [14]) | GI50 (MCF7 [15]) | other results |
| --- | --- | --- | --- | --- | --- | --- | --- | --- | --- | --- | --- | --- | --- | --- | --- | --- |
| Cn1c2c(cc(S(=O)(=O)c3ccccc3)c1=O)CCc1c-2cnn1-c1cccc(Cl)c1 | 2.44 µM | > 20 µM | > 20 µM | > 20 µM | 9.01 µM | > 20 µM | 11.3 µM | > 20 µM | 7.54 µM | 8.4 µM | > 20 µM | 13.1 µM | > 20 µM | 2.81 µM | 12.7 µM | – |
| O=c1[nH]c2c(cc1S(=O)(=O)c1ccccc1)CCc1c-2cnn1-c1ccccc1 | > 20 µM | > 20 µM | > 20 µM | > 20 µM | > 20 µM | 11.5 µM | 20 µM | > 20 µM | > 20 µM | 14.1 µM | > 20 µM | > 20 µM | 10.8 µM | > 20 µM | > 20 µM | – |
| COc1ccc(-n2ncc3c4nc(OC)c(S(=O)(=O)c5ccccc5)cc4ccc32)cc1 | 0.76 µM | > 20 µM | 0.35 µM | > 20 µM | 0.59 µM | 16.2 µM | > 20 µM | 1.5 µM | 0.16 µM | 0.09 µM | 0.99 µM | 0.42 µM | > 20 µM | 0.54 µM | 1.23 µM | – |
| COc1nc2c(cc1S(=O)(=O)c1ccccc1)CCc1c-2cnn1-c1ccc(Cl)cc1 | 0.48 µM | > 20 µM | 5.28 µM | > 20 µM | 1.69 µM | > 20 µM | 11.3 µM | 0.72 µM | 0.73 µM | 1.49 µM | 4.03 µM | 5.53 µM | > 20 µM | 0.43 µM | 7.09 µM | Activity (Jurkat [16]): inactive; Activity (Jurkat [17]): inactive; Activity (Jurkat [18]): inactive; Activity (Escherichia coli): inactive; Activity (Jurkat [19]): Active; Activity (Jurkat [20]): inactive; Activity (A549 [21]): Dose-dependent effect; Activity (Jurkat [22]): Active; Activity (Jurkat [23]): Active |
